Results taken from ChEMBL document CHEMBL1134629, “Synthesis and biological evaluation of s-triazine substituted polyamines as potential new anti-trypanosomal drugs” (J Med Chem, 2001).
pIC50, pKi: −log10 of the molar value.

Columns and labels:
Rattus norvegicus = organism: Rattus norvegicus; assay: Inhibitory activity against L-6 rat myoblast cells; type: functional, cell-based
Summary of the method: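 Noninfected rat L-6 skeletal myoblasts seeded at 2000 cells/well in RPMI 1640 with 10% FBS and 2 mM L-glutamine; serial drug dilutions as in the T. cruzi assay, 37 °C, 5% CO2; MIC determined microscopically after 4 days.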

[1] = Inhibitory activity against Trypanosoma cruzi; type: functional
Summary of the method: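 L-6 myoblasts (2000/well, RPMI 1640, 10% FBS, 2 mM L-glutamine) infected after 24 h with 5000 trypomastigotes of T. cruzi Tulahuen C2C4 carrying LacZ plus serial drug dilution; 4 days at 37 °C, 5% CO2. Intracellular amastigote growth read via CPRG/Nonidet colour at 540 nm after 2-4 h; IC50 from sigmoidal inhibition curve.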

Adenosine transporter 1 = target: T1, Adenosine transporter 1 (Trypanosoma brucei, UniProt Q9Y0I0); assay: Ability to inhibit adenosine uptake by the P2 transporter in Trypanosoma brucei
T1 sequence (Q9Y0I0 whole entry): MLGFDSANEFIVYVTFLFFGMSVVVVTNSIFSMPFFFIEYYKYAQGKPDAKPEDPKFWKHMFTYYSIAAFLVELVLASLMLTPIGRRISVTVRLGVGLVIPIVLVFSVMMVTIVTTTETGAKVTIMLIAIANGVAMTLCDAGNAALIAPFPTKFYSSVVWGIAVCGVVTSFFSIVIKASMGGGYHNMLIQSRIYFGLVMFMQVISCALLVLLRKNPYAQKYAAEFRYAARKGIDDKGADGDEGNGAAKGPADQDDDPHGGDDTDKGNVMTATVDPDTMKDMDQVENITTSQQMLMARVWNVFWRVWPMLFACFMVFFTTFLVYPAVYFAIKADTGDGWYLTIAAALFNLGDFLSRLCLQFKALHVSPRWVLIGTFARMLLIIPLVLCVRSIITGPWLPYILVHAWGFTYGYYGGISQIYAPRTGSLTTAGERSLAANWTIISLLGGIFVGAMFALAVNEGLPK
Summary of the method: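 T. b. brucei 427 cells (100 µL at 2 × 10⁸/mL) added to buffer with radiolabeled adenosine, 1 mM inosine to block P1 uptake, and varying inhibitor concentrations; 10 s at room temperature, then spun through 1-bromododecane oil, pellet radioactivity counted by scintillation. Apparent Ki from competitive inhibition equation; duplicate experiments.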

[2] = tested on: Trypanosoma brucei rhodesiense; assay: Inhibitory activity against T.b. rhodesiense; type: functional, organism-based
[3] = tested on: Trypanosoma brucei brucei; assay: Inhibitory activity against Trypanosoma brucei; type: functional, organism-based

| SMILES | pIC50 (Rattus norvegicus) | pKi (Adenosine transporter 1) | pIC50 [2] | pIC50 [3] | pIC50 [1] |
| --- | --- | --- | --- | --- | --- |
| Nc1nc(N)nc(NCCCNC2CCC(NCCCNc3nc(N)nc(N)n3)CC2)n1 (centres undefined) | 3.47 | 3.90 | < 3.82 | < 4.00 | < 3.82 |
| CNc1nc(N)nc(NCCCNCCCCCCCCCCCCNCCCNc2nc(N)nc(NC)n2)n1 |  | 6.87 | 5.01 | 5.70 | 3.94 |
| Nc1nc(N)nc(NCCCNC2CCCCC2NCCCNc2nc(N)nc(N)n2)n1 (centres undefined) | 3.47 | 4.26 | < 3.82 | < 4.00 | < 3.82 |
| CCCCCCCCCCCCCCCCCCNc1nc(NC)nc(NC)n1 | 4.32 |  | 4.85 |  | 4.92 |
| CNc1nc(NC)nc(NCCCNCCCCCCCCCNCCCNc2nc(NC)nc(NC)n2)n1 | 3.54 | 4.85 | 4.77 | 5.40 | < 3.89 |
| Nc1nc(N)nc(NCCCNCCCCNCCCNc2nc(N)nc(N)n2)n1 | 3.45 | 4.14 | 3.80 | < 4.00 | < 3.80 |
| CC(CNCCCNc1nc(N)nc(N)n1)NCCCNc1nc(N)nc(N)n1 (centres undefined) | 3.44 | 3.79 | < 3.79 | < 4.00 | < 3.79 |
| Nc1nc(N)nc(NCCCCCCCCCCCCNc2nc(N)nc(N)n2)n1 | 3.62 |  | 4.89 |  | 5.22 |
| CN(C)c1nc(N)nc(NCCCNCCCCCCCCCNCCCNc2nc(N)nc(N(C)C)n2)n1 | 3.56 | 5.00 | 5.02 | 4.40 | < 3.91 |
| CNc1nc(N)nc(NCCCNCCCCCCCCCNCCCNc2nc(N)nc(NC)n2)n1 | 3.55 | 6.12 | 4.80 | 4.28 | < 3.87 |
| Nc1nc(N)nc(CN(CCCNCCCCCCCCCNCCCN(Cc2nc(N)nc(N)n2)Cc2nc(N)nc(N)n2)Cc2nc(N)nc(N)n2)n1 | 3.66 | 4.09 | 5.40 | 4.49 | < 4.06 |
| CN(C)c1nc(NCCCNCCCCCCCCCCCCNCCCN)nc(N(C)C)n1 | 4.85 | 6.22 | 5.89 | 4.83 | 6.15 |
| Nc1nc(N)nc(NCCCNCCCCCCCCCNCCCNc2nc(N)nc(N)n2)n1 |  | 4.72 | 3.89 | < 4.00 | < 3.85 |
| CN(C)c1nc(N)nc(NCCCNCCCCCCCCCCCCNCCCNc2nc(N)nc(N(C)C)n2)n1 | 4.29 | 6.62 | 5.46 | < 4.00 | 5.01 |
| CNc1nc(NC)nc(NCCCNCCCCCCCCCCCCNCCCNc2nc(NC)nc(NC)n2)n1 | 3.84 | 5.49 | 5.64 | 4.77 | 4.74 |
| Nc1nc(N)nc(NCCCNCCCCCCCCCCCCNCCCNc2nc(N)nc(N)n2)n1 | 3.53 | 6.30 | 4.80 | < 4.00 | < 4.89 |

Stronger by pIC50 [2], values ahead:

| pIC50 (Rattus norvegicus) | pKi (Adenosine transporter 1) | pIC50 [2] | pIC50 [3] | SMILES | pIC50 [1] |
| --- | --- | --- | --- | --- | --- |
| 4.42 | 4.54 | 5.92 | 4.49 | CN(C)c1nc(NCCCNCCCCCCCCCNCCCNc2nc(N(C)C)nc(N(C)C)n2)nc(N(C)C)n1 | 4.80 |
| 3.90 | 6.39 | 5.96 | < 3.70 | CNc1nc(N)nc(NCCCNCCCCCCCCCCCCNCCCN)n1 | < 3.81 |
| 4.40 | 6.00 | 6.03 | 4.70 | CN(C)c1nc(N)nc(NCCCNCCCCCCCCCCCCNCCCN)n1 | 4.49 |
| 3.87 | 4.77 | 6.03 | 4.08 | CNc1nc(NC)nc(NCCCNCCCCCCCCCNCCCN)n1 | 4.64 |
| 5.17 | 5.60 | 6.09 | 5.77 | CN(C)c1nc(NCCCNCCCCCCCCCCCCNCCCNc2nc(N(C)C)nc(N(C)C)n2)nc(N(C)C)n1 | 6.10 |
| 4.24 | 4.60 | 6.24 | 4.70 | CNc1nc(NC)nc(NCCCNCCCCCCCCCCCCNCCCN)n1 | 4.51 |
| 3.73 | 5.17 | 6.24 | 4.68 | Nc1nc(N)nc(CN(CCCNCCCCCCCCCCCCNCCCN(Cc2nc(N)nc(N)n2)Cc2nc(N)nc(N)n2)Cc2nc(N)nc(N)n2)n1 | < 4.07 |
| 3.98 | 5.34 | 6.36 | 5.70 | CN(C)c1nc(N)nc(CN(CCCNCCCCCCCCCCCCNCCCN(Cc2nc(N)nc(N(C)C)n2)Cc2nc(N)nc(N(C)C)n2)Cc2nc(N)nc(N(C)C)n2)n1 | < 4.11 |
| 3.75 | 4.77 | 6.58 | 5.52 | CN(C)c1nc(N)nc(CN(CCCNCCCCCCCCCNCCCN(Cc2nc(N)nc(N(C)C)n2)Cc2nc(N)nc(N(C)C)n2)Cc2nc(N)nc(N(C)C)n2)n1 | 4.26 |
| 3.75 | 4.52 | 6.58 | 7.00 | CNc1nc(CN(CCCNCCCCCCCCCNCCCN(Cc2nc(NC)nc(NC)n2)Cc2nc(NC)nc(NC)n2)Cc2nc(NC)nc(NC)n2)nc(NC)n1 | 4.11 |
| 4.12 | 5.62 | 6.74 | 5.54 | CNc1nc(CN(CCCNCCCCCCCCCCCCNCCCN(Cc2nc(NC)nc(NC)n2)Cc2nc(NC)nc(NC)n2)Cc2nc(NC)nc(NC)n2)nc(NC)n1 | < 4.11 |
